Usually pIC50 stands for −log10 of the IC50, conventionally taken in molar units. As usually defined, the inhibition in vivo is the change of the read-out against control, counted positive when it falls. Usually bioavailability stands for dose-corrected exposure relative to a reference, in per cent. Usually half-life stands for how long it takes for the measured level to halve. A higher half-life goes with slow loss. For orientation: clearance means the rate of elimination divided by the concentration.

The values that follow come from ChEMBL document CHEMBL3232705, “Discovery of isoquinolinone indole acetic acids as antagonists of chemoattractant receptor homologous molecule expressed on Th2 cells (CRTH2) for the treatment of allergic inflammatory diseases” (J Med Chem, 2014).

Structures are written as SMILES. pIC50: −log10 of the molar value. Calls of active or inactive are those of the source. No cut-off for these calls is given here. A value given as a limit tells only on which side of the number the result lay.

Series [1] has as its target T1, Thromboxane A2 receptor (Homo sapiens, UniProt P21731).
T1 sequence (P21731 whole entry): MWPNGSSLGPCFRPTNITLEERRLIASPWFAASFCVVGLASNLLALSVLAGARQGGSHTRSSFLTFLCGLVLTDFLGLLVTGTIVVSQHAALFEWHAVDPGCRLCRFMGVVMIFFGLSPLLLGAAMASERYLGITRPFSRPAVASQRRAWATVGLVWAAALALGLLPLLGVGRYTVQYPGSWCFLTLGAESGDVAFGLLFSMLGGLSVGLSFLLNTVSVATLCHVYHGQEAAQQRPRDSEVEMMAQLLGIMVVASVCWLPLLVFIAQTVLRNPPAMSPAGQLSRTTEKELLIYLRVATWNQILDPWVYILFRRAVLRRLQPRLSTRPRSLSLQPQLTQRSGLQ
Description: Antagonist activity at TXA2 receptor (unknown origin) by FRET assay.

Series [2] concerns the target T2, Prostaglandin D2 receptor 2 (Mus musculus, UniProt Q9Z2J6).
T2 sequence (Q9Z2J6 whole entry): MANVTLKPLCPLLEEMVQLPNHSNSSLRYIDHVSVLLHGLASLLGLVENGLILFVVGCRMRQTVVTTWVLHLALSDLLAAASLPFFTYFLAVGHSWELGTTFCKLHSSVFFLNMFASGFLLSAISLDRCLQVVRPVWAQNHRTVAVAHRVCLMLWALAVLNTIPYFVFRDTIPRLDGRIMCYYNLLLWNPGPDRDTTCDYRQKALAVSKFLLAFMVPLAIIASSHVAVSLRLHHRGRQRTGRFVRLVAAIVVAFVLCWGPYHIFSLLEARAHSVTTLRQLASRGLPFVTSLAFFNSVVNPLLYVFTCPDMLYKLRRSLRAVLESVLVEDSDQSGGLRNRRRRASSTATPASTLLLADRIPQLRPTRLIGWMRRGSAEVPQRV
Briefly: Inhibition of mouse CRTH2 receptor.

Series [3] addresses Voltage-gated inwardly rectifying potassium channel KCNH2 (Homo sapiens, UniProt Q12809). Briefly: Inhibition of human ERG channel at 33 uM.
Series [4] addresses Cytochrome P450 2D6 (Homo sapiens, UniProt P10635). Description: Inhibition of CYP2D6 (unknown origin). The format is ADME.
The target of series [5] is T3, Cytochrome P450 2A6 (Homo sapiens, UniProt P11509).
T3 sequence (P11509 whole entry): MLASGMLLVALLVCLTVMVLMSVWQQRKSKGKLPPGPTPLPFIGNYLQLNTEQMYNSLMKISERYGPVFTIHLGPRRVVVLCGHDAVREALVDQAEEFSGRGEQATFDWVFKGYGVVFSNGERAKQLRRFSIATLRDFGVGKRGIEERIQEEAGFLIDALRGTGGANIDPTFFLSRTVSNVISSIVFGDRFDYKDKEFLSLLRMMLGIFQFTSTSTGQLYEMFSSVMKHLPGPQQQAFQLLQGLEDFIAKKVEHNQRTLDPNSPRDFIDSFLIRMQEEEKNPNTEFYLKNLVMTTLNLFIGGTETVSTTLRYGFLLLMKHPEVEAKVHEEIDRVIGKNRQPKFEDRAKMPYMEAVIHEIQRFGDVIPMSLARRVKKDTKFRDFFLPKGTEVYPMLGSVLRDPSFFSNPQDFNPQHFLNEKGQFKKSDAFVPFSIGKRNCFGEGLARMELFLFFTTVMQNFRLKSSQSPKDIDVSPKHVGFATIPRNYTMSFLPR
Description: Inhibition of CYP2A6 (unknown origin). The format is ADME.

Series [6] concerns Ovis aries. Briefly: Inhibition of allergen-induced mucociliary clearance in sheep assessed as tracheal mucus velocity at 3 mg/kg, iv measured at 8 hrs (reference value: 47%). The format is functional. The conditions noted are these: Trachea. The essentials:
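Five sheep received 3 mg/kg iv around allergen challenge. Tracheal mucus velocity measured at 4 h and 8 h and expressed as % of baseline.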

In series [7] the test system is Ovis aries. Briefly: Inhibition of Ascaris-induced airway bronchoconstriction in sheep assessed as inhibition of bronchoalveolar lavage fluid inflammation at 1 mg/kg, iv qd for 7 days. To be noted: Lung. More on the design: dose 1 mg/kg. Type of series: functional, organism-based. The essentials: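 Sheep given 1 mg/kg iv once daily for 7 days before Ascaris suum allergen challenge. Early and late responses read as airway resistance above baseline, compared with each animal's historical untreated values. After the AHR measurement, three bronchi per sheep were lavaged for cell counts.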

Series [8] deals with Ovis aries. Briefly: Inhibition of Ascaris-induced airway bronchoconstriction in sheep assessed as inhibition of early phase allergic airway bronchoconstriction at 3 mg/kg, iv bid. The arrangement: dose 3 mg/kg. Type of series: functional, organism-based.
The subject of series [9] is Ovis aries. Description: Inhibition of Ascaris-induced airway bronchoconstriction in sheep assessed as inhibition of late phase allergic airway bronchoconstriction at 3 mg/kg, iv bid. Type of series: functional, organism-based. The arrangement: dose 3 mg/kg.
Series [10] has as its system Mus musculus. Description: Antiallergic activity in house dust mite-induced allergic airway disease BALB/c mouse model assessed as reduction in neutrophil level in bronchoalveolar lavage fluid at 40 mg/kg, po after 72 hrs of HDM challenge. Type of series: functional, organism-based. More on the design: dose 40 mg/kg. To be noted: Lung. The essentials:
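BALB/c mice given house dust mite intratracheally via a catheter passed through the vocal cords. Test article 40 mg/kg orally once daily; dexamethasone 1 mg/kg ip once daily as reference. Total and differential BAL cells (eosinophils, macrophages, lymphocytes, neutrophils) counted 72 h after HDM challenge. Mean ± SEM, Mann–Whitney U test.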

Series [11] deals with Mus musculus. Briefly: Antiallergic inflammatory activity in oxazolone induced contact hypersensitivity mouse model assessed as reduction ear swelling at 3 mg/kg, po prior to oxazolone and 7 hrs post challenge measured after 24 hrs. Type of series: functional. In a few lines:
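Mice sensitized on the shaved abdomen with 2% oxazolone in ethanol one week before challenge. Dosed orally 1 h before the left ear was challenged with 10 μL of 2% oxazolone (ethanol on the right ear as control), then redosed 7 h after challenge. Ear thickness measured by micrometer; swelling taken as 24 h post-challenge minus pre-challenge thickness. Unpaired t test.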

A short description of series [12]: Oral bioavailability in dog at 10 mg/kg. Type of series: ADME, organism-based, Canis lupus familiaris. The conditions noted are these: in vivo.
The nature of series [13]: Oral bioavailability in rat at 10 mg/kg. Type of series: ADME, organism-based. To be noted: in vivo.
Series [14] can be described thus: Half life in dog at 2 mg/kg, iv. The conditions noted are these: in vivo. The arrangement: dose 2 mg/kg, route intravenous. Type of series: ADME, organism-based, Canis lupus familiaris. The essentials: (§1)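 Single intravenous dose of 2 mg/kg and single oral dose of 10 mg/kg, given separately, in rat, dog and monkey. Clearance and half-life taken from the iv arm; Cmax from the oral arm.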

The nature of series [15]: Volume of distribution at steady state in rat at 2 mg/kg, iv. Type of series: ADME, organism-based. To be noted: in vivo, read-out: Vdss. More on the design: dose 2 mg/kg, route intravenous.
Series [16] can be described thus: Clearance in dog at 2 mg/kg, iv. Type of series: ADME, organism-based, Canis lupus familiaris. The arrangement: dose 2 mg/kg, route intravenous. The conditions noted are these: in vivo. In a few lines: as §1

Chain of Cytochrome P450 2D6 (P10635 whole entry): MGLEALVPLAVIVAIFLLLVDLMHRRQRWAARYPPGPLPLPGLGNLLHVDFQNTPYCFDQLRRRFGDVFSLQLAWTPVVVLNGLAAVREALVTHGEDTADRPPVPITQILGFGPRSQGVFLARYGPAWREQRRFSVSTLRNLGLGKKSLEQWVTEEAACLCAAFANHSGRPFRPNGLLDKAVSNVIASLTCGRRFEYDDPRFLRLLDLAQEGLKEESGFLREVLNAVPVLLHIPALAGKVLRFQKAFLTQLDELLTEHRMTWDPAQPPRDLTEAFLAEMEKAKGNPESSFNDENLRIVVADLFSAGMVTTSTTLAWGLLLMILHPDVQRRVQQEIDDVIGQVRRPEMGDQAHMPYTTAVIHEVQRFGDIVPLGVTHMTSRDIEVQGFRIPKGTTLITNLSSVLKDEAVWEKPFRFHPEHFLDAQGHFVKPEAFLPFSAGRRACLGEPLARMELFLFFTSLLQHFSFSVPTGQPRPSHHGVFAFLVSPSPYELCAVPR
Chain of Voltage-gated inwardly rectifying potassium channel KCNH2 (Q12809 whole entry): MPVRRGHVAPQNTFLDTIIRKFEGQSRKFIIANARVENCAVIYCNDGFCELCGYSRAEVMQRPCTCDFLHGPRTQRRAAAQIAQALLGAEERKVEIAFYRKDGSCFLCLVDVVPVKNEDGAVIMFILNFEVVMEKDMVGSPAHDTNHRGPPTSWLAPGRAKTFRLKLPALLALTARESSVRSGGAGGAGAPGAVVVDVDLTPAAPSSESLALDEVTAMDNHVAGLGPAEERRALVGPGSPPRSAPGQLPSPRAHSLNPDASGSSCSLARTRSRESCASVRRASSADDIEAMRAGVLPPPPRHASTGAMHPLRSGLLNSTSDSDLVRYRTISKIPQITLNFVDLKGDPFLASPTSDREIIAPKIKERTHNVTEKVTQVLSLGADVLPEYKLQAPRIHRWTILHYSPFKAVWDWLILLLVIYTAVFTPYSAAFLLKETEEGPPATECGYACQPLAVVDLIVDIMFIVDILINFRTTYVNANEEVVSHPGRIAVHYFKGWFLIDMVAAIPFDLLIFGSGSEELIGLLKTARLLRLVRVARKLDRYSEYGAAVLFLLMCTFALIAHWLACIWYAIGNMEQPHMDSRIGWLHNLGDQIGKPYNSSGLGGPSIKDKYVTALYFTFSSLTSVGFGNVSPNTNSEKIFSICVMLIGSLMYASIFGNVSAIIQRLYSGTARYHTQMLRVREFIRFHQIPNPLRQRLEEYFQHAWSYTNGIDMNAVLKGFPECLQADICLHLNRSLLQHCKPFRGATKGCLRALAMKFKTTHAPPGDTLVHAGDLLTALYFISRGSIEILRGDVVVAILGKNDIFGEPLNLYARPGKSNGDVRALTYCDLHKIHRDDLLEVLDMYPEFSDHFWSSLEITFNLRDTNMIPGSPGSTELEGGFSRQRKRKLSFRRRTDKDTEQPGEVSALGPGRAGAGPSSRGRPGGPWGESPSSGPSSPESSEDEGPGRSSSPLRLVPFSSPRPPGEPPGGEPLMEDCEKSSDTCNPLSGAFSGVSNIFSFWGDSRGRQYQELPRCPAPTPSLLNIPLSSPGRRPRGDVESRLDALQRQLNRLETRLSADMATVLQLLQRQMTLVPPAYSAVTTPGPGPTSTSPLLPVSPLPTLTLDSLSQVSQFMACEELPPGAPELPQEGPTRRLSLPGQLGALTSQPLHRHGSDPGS

As to `Cc1c(-c2cn(C(C)C)c(=O)c3ccccc23)c2cc(F)ccc2n1CC(=O)O`, the pIC50 in series [1] is < 6.00; in [2] it was 8.40; in [4] it was < 4.00; in series [5], < 4.00. In series [3], the “inhibition (INH)” value is on record as “Not Active”. Also, the values for the inhibition in vivo at 3 mg/kg in series [6] and in series [11] were 98% and 50.5%, respectively. The inhibition entry in series [7], in [9] and in series [10] was “Active” each time. The inhibition entry in [8] was “inactive”. In addition, the bioavailability was determined as 32% in series [12] and 20% in series [13]. Further, the half-life in series [14] is 3.4 h. In addition, the Vd in series [15] came out at 1.2 L/kg. The clearance in series [16] was 5.6 mL/min/kg.
